In ChEMBL document CHEMBL5154717, “Identification of thiophene-benzenesulfonamide derivatives for the treatment of multidrug-resistant tuberculosis” (Eur J Med Chem, 2022):
≈ marks a conversion by molar mass, not a printed value.

Tests used:
J774.A1 [1] = assay: Antimycobacterial activity against Mycobacterium tuberculosis H37Rv infected in mouse J774.A1 cells assessed as change in log10 CFU at 5 ug/ml; format: functional; settings: dose 5 µg/ml
Method in brief: (§1)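 Mouse J774A.1 macrophages infected with M. tuberculosis H37Rv, test compound at final 10 or 5 µg/mL. Read-out is intracellular log10 CFU; Δlog10 CFU = untreated minus treated. Triplicates in at least three separate experiments.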

[2] = tested on: Mycobacterium tuberculosis; assay: Antimycobacterial activity against Mycobacterium tuberculosis 13946 clinical isolate measured by MABA assay; format: functional
Method in brief: (§2)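 Microplate Alamar Blue assay against replicating M. tuberculosis H37Rv or clinical isolates. MIC is the lowest concentration giving ≥90% reduction in fluorescence relative to the mean of replicate bacterium-only controls.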

[3] = Metabolic stability in human hepatocytes assessed as half-life at 1 uM measured by LC-MS/MS analysis; format: ADME, cell-based, Hepatocyte
Method in brief: (§3)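 Compound at 1 µM with hepatocytes at 1 million cells/mL final; human hepatocytes are mixed donor, mouse are male. Incubated at 37 °C in CO2 at ~100 rpm. Sampled at 0, 15, 30, 60, 90 and 120 min, quenched in ice-cold ACN/MeOH with internal standard. Parent remaining measured by LC-MS/MS.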

[4] = Cytotoxicity against human HepG2 cells measured by MTT assay; format: toxicity, cell-based
Method in brief: (§4)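 Vero, HepG2 and mouse J774A.1 cells grown in RPMI 1640 with 10% FBS. MTT read-out in 96-well format.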

[5] = Cytotoxicity against mouse J774.A1 cells measured by MTT assay; format: toxicity, cell-based; method in brief: as §4
[6] = tested on: Mycobacterium tuberculosis; assay: Antimycobacterial activity against Mycobacterium tuberculosis H37Rv measured by MABA assay; format: functional; method in brief: as §2
[7] = Metabolic stability in human hepatocytes assessed as compound remaining at 1 uM measured by LC-MS/MS analysis; format: ADME, cell-based, Hepatocyte; settings: read-out: Stability; method in brief: as §3
[8] = tested on: Mycobacterium tuberculosis; assay: Antimycobacterial activity against Mycobacterium tuberculosis H37Rv infected in BALB/c mouse assessed as reduction in log10 CFU in lungs at 100 mg/kg, po administered 5 times a week from day 10 to 30; format: functional
Method in brief: (§5)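 Female SPF BALB/c mice, 18–20 g, 6 per group, aerosol-infected with M. tuberculosis H37Rv to deposit 50–100 bacilli per lung. Oral gavage in 0.5% CMC at 25 or 100 mg/kg, 5 days/week from day 10 to day 30; controls get vehicle. Lungs harvested the next day and plated on 7H11 for 3 weeks at 37 °C. Mean log10 CFU compared by Student's t test.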

[9] = Toxicity in BALB/c mouse infected with Mycobacterium tuberculosis H37Rv assessed as body weight at 100 mg/kg, po administered 5 times a week from day 10 to 30; format: organism-based; settings: in vivo; method in brief: as §5
[10] = Metabolic stability in mouse hepatocytes assessed as half-life at 1 uM measured by LC-MS/MS analysis; format: ADME, cell-based, Hepatocyte; method in brief: as §3
[11] = biological target: Voltage-gated inwardly rectifying potassium channel KCNH2 (Homo sapiens, UniProt Q12809); assay: Inhibition of hERG; format: toxicity
Voltage-gated inwardly rectifying potassium channel KCNH2, sequence (Q12809 whole entry): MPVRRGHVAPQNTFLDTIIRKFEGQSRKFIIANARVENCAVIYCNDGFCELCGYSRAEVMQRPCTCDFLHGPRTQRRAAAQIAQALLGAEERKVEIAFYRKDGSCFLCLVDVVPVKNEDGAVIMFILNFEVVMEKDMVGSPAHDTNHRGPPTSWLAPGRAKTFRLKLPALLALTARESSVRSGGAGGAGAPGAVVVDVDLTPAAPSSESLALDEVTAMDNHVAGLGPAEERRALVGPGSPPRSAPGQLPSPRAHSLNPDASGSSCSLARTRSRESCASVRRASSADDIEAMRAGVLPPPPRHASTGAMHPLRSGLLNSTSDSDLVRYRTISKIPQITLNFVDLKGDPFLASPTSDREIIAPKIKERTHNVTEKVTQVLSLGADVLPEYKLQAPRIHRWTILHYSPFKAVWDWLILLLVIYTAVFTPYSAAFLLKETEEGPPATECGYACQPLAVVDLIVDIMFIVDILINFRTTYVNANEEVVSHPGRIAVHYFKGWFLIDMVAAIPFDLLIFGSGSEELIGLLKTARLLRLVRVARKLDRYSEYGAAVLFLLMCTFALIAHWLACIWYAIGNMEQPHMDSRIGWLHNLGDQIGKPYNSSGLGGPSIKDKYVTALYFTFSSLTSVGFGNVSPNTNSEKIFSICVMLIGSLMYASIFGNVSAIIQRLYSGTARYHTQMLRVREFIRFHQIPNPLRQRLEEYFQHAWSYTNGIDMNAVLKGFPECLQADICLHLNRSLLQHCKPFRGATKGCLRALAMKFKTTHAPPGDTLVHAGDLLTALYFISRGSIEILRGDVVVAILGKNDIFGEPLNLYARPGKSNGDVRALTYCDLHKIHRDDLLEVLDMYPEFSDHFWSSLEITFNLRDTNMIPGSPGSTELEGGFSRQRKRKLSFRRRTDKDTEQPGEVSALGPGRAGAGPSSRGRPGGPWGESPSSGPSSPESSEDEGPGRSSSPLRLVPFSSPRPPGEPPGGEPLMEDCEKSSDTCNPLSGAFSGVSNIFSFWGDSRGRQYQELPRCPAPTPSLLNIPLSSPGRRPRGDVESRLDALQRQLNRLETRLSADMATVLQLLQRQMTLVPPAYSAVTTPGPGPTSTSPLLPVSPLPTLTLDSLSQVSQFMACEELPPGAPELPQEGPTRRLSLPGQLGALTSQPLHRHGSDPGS
Method in brief: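 Electrophysiological recording of hERG current at 30, 10, 3.0, 1.0 and 0.3 µM, run in duplicate for IC50.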

[12] = tested on: Mycobacterium tuberculosis; assay: Antimycobacterial activity against Mycobacterium tuberculosis 14862 clinical isolate measured by MABA assay; format: functional; method in brief: as §2
[13] = Metabolic stability in mouse hepatocytes assessed as compound remaining at 1 uM measured by LC-MS/MS analysis; format: ADME, cell-based, Hepatocyte; settings: read-out: Stability; method in brief: as §3
[14] = Selectivity index, Ratio of IC50 for Vero cells over MIC for Mycobacterium tuberculosis H37Rv; format: toxicity; settings: monkey
J774.A1 [15] = assay: Antimycobacterial activity against Mycobacterium tuberculosis H37Rv infected in mouse J774.A1 cells assessed as change in log10 CFU at 10 ug/ml; format: functional; settings: dose 10 µg/ml; method in brief: as §1
[16] = Cytotoxicity against African green monkey Vero cells measured by MTT assay; format: toxicity, cell-based; settings: African green monkey (Chlorocebus sabaeus); method in brief: as §4
[17] = Toxicity in BALB/c mouse infected with Mycobacterium tuberculosis H37Rv assessed as body weight at 25 mg/kg, po administered 5 times a week from day 10 to 30; format: organism-based; settings: in vivo; method in brief: as §5
[18] = tested on: Mycobacterium tuberculosis; assay: Antimycobacterial activity against Mycobacterium tuberculosis H37Rv infected in BALB/c mouse assessed as reduction in log10 CFU in lungs at 25 mg/kg, po administered 5 times a week from day 10 to 30; format: functional; method in brief: as §5

## CCOC(=O)NC(=O)c1ccsc1NC(=O)c1ccc(S(=O)(=O)N2CCCC2)cc1
J774.A1 [1]
  Activity: 1.19 deltalog10CFU
[2]
  MIC: 0.057 µg/mL (≈ 0.126 µM)
[3]
  half-life at 1 µM: 24 min
[4]
  IC50: 62.9 µg/mL (≈ 139 µM)
[5]
  IC50: > 64 µg/mL
[6]
  MIC: < 0.016 µg/mL
[7]
  remaining at 1 µM: 42%
[8]
  Activity: 4.81 log10CFU
[9]
  Activity: 20.94 g
[10]
  half-life at 1 µM: 29.7 min
[11]
  IC50: > 30 µM
[12]
  MIC: 0.03 µg/mL (≈ 0.0664 µM)
[13]
  remaining at 1 µM: 49.7%
[14]
  selectivity ratio: > 3640
J774.A1 [15]
  Activity: 1.29 deltalog10CFU
[16]
  IC50: 58.2 µg/mL (≈ 129 µM)

## NNC(=O)c1ccncc1 [ISONIAZID]
[2]
  MIC: 2.46 µg/mL (≈ 17.9 µM)
[17]
  Activity: 20.9 g
[6]
  MIC: 0.019 µg/mL (≈ 0.139 µM)
[18]
  Activity: 1.76 log10CFU
[12]
  MIC: > 10 µg/mL
